From ChEMBL document CHEMBL1649253, “New approach for drug susceptibility testing: monitoring the stress response of mycobacteria” (2009) come the findings set out here.

Format in all cases: functional
For assay [1], the system named is Mycobacterium tuberculosis. The experiment in a line: Antibacterial activity against rifampin-resistant Mycobacterium tuberculosis H37Ra. Put shortly:
(§1)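 Broth microdilution in supplemented 7H9 (complete) medium with twofold drug dilutions. Inoculum 10^6 CFU/ml from cultures grown at 37°C to mid- or late-log phase. Incubated 21 days at 37°C, then turbidity inspected by eye against drug-free controls. MIC is the lowest concentration with no visible growth.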

Assay [2] deals with Mycobacterium tuberculosis. The experiment in a line: Antibacterial activity against isoniazid-resistant Mycobacterium tuberculosis H37Ra. Put shortly: as §1
Assay [3] deals with Mycobacterium tuberculosis. Description: Antibacterial activity against ethambutol-resistant Mycobacterium tuberculosis H37Ra. Put shortly:
as §1

The subject of assay [4] is Mycobacterium tuberculosis. Description: Antibacterial activity against pyrazinamide-resistant Mycobacterium tuberculosis H37Ra. Put shortly:
as §1

SMILES strings stand for the structures. ≈ marks a conversion by molar mass, not a printed value.

Regarding `CC[C@@H](CO)NCCN[C@@H](CC)CO` [ETHAMBUTOL], the MIC (as a rule, the least concentration at which growth counts as inhibited) is 5 µg/mL (≈ 24.5 µM) in assay [1], 5 µg/mL (≈ 24.5 µM) in assay [2], > 400 µg/mL in assay [3] and 5 µg/mL (≈ 24.5 µM) in assay [4].

`NNC(=O)c1ccncc1` [ISONIAZID]: the MIC was 0.2 µg/mL (≈ 1.46 µM) in assay [1], > 16 µg/mL in assay [2], 0.2 µg/mL (≈ 1.46 µM) in assay [3] and 0.2 µg/mL (≈ 1.46 µM) in assay [4].

For `NC(=O)c1cnccn1` [PYRAZINAMIDE], the MIC in assay [1] was 50 µg/mL (≈ 406 µM); in assay [2], 50 µg/mL (≈ 406 µM); in assay [3], 50 µg/mL (≈ 406 µM); in assay [4], > 4000 µg/mL.

With `CO[C@H]1/C=C/O[C@@]2(C)Oc3c(C)c(O)c4c(O)c(c(/C=N/N5CCN(C)CC5)c(O)c4c3C2=O)NC(=O)/C(C)=C\C=C\[C@H](C)[C@H](O)[C@@H](C)[C@@H](O)[C@@H](C)[C@H](OC(C)=O)[C@@H]1C` [RIFAMPIN], the MIC turned out to be 16 µg/mL (≈ 19.4 µM) in assay [1], 0.2 µg/mL (≈ 0.243 µM) in assay [2], 0.2 µg/mL (≈ 0.243 µM) in assay [3] and 0.2 µg/mL (≈ 0.243 µM) in assay [4].
